Data reported in ChEMBL document CHEMBL2169804, “Novel histone deacetylase 8 ligands without a zinc chelating group: exploring an 'upside-down' binding pose” (Bioorg Med Chem Lett, 2012).
The source made the active and inactive calls. The calls are words filed in the database; no cut-off is given here.

Assays:
[1] = target: T1, Protein deacetylase HDAC6 (Homo sapiens) (UniProt Q9UBN7); assay: Inhibition of cytoplasmic HDAC6 in human SH-SY5Y cells assessed as alpha-tubulin acetylation at 1 uM after 24 hrs by Western blot analysis; assay type: cell-based
T1 sequence (whole entry): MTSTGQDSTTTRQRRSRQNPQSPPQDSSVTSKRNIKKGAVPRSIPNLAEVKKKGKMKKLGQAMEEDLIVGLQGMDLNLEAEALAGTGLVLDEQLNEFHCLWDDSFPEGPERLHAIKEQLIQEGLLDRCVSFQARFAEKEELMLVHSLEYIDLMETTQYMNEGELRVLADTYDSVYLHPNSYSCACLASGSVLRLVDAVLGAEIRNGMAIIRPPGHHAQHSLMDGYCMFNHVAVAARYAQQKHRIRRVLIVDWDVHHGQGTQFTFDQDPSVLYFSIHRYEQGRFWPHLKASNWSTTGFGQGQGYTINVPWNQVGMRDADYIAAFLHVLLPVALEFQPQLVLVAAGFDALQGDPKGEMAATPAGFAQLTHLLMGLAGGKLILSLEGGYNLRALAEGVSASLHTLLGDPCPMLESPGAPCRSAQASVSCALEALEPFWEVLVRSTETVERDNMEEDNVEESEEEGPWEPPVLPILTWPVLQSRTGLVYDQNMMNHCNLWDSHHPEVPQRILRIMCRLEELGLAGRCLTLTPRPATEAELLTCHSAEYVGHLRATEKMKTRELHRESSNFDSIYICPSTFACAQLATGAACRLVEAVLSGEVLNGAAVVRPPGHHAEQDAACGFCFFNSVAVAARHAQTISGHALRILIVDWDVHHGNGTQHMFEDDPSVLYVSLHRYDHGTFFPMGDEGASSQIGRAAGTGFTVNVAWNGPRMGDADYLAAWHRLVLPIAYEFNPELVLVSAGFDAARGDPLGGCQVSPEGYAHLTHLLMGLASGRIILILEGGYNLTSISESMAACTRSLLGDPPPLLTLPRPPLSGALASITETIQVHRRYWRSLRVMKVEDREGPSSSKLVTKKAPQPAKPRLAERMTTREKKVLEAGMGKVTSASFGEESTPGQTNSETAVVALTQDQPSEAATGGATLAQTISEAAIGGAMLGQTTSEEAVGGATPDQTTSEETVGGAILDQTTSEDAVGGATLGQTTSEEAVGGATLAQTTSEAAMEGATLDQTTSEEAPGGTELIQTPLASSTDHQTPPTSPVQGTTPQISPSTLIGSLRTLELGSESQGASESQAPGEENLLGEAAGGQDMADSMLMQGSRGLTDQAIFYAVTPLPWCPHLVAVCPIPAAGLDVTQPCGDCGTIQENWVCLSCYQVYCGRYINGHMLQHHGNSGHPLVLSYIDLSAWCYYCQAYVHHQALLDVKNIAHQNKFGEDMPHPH
Procedure, shortened: (§1)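 SH-SY5Y cells were grown to 80% confluence in 1:1 DMEM:OPTI-MEM with 10% FBS. They were treated with vehicle or compound for 24 h at 37 °C, 5% CO2, then lysed in RIPA buffer with protease and phosphatase inhibitors. Lysate containing 20 µg protein was run by SDS-PAGE and blotted with anti-acetyl α-tubulin or anti-acetyl histone H4 (1:1000) overnight at 4 °C, with anti-GAPDH as reference. Detection was by chemiluminescence on a CCD camera.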

[2] = target: T2, Histone deacetylase 8 (Homo sapiens, UniProt Q9BY41); assay: Inhibition of human recombinant HDAC8 using fluor de Lys as substrate preincubated for 5 mins followed by substrate addition measured after 25 mins by microplate reader analysis
T2 sequence (Q9BY41 whole entry): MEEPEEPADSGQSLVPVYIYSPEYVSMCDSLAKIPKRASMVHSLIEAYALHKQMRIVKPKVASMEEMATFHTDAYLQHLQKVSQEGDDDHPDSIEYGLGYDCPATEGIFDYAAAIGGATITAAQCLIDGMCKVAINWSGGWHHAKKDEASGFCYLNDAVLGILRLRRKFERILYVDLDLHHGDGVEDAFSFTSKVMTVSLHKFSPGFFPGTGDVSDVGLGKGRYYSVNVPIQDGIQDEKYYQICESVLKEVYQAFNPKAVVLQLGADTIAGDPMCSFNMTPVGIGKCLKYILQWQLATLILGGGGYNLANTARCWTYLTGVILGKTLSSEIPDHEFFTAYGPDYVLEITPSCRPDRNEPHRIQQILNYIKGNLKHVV

[3] = target: T3, Histone deacetylase 3 (Homo sapiens, UniProt O15379); assay: Inhibition of human recombinant HDAC3 using Boc-Lys(Ac)-AMC as substrate preincubated for 5 mins followed by substrate addition measured after 30 mins by microplate reader analysis
[4] = target: T4, Histone deacetylase 8 (Homo sapiens) (UniProt Q9BY41); assay: Binding affinity to human recombinant HDAC8 expressed in Escherichia coli assessed as enzyme biotinylation level at […] preincubated for 3 hrs followed by denaturation measured after 60 mins by Western blot-based photoaffinity labelling method in presence of 0.25 and […] SAHA
T4 sequence (whole entry): T2 sequence (Q9BY41 whole entry)

[5] = target: T4, Histone deacetylase 8 (Homo sapiens); assay: (§2) Binding affinity to human recombinant HDAC8 expressed in Escherichia coli assessed as increase in enzyme biotinylation level preincubated for 3 hrs followed by denaturation measured after 60 mins by Western blot-based photoaffinity labelling method
Procedure, shortened: (§3)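 Probe, or probe plus competitor, preincubated 3 h at room temperature, then irradiated at 254 nm for 3 × 1 min with 1 min rests. For denaturing runs, SDS was added to 2% w/v final and held 30 min at 37 °C.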

[6] = target: T4, Histone deacetylase 8 (Homo sapiens); assay: Inhibition of human recombinant HDAC8 using fluor de Lys as substrate assessed as residual activity at 66 uM preincubated for 5 mins followed by substrate addition measured after 25 mins by microplate reader analysis
[7] = target: T5, Histone deacetylase 1 (Homo sapiens, UniProt Q13547); assay: Inhibition of human recombinant HDAC1 using Boc-Lys(Ac)-AMC as substrate preincubated for 5 mins followed by substrate addition measured after 30 mins by microplate reader analysis
[8] = target: T4, Histone deacetylase 8 (Homo sapiens); assay: Binding affinity to human recombinant HDAC8 expressed in Escherichia coli assessed as enzyme biotinylation level at 1.5 uM under non denaturating condition after 3 hrs by Western blot-based photoaffinity labelling method in presence of 7-[4-(3,5-Dimethyl-benzyloxy)phenylcarbamoyl]heptanoic acid methyl ester; procedure, shortened: as §3
[9] = target: T6, Histone deacetylase 2 (Homo sapiens, UniProt Q92769); assay: Inhibition of nuclear HDAC2 in human SH-SY5Y cells assessed as increase in histone H4 acetylation after 24 hrs by Western blot analysis; assay type: cell-based; procedure, shortened: as §1
[10] = target: T6, Histone deacetylase 2; assay: Inhibition of human recombinant HDAC2 using Boc-Lys(Ac)-AMC as substrate preincubated for 5 mins followed by substrate addition measured after 30 mins by microplate reader analysis
[11] = target: T4, Histone deacetylase 8 (Homo sapiens); assay: Inhibition of nuclear HDAC8 in human SH-SY5Y cells assessed as increase in histone H4 acetylation after 24 hrs by Western blot analysis; assay type: cell-based; procedure, shortened: as §1
[12] = target: T4, Histone deacetylase 8 (Homo sapiens); assay: Binding affinity to human recombinant HDAC8 expressed in Escherichia coli assessed as enzyme biotinylation level at 1.5 uM under non denaturating condition after 3 hrs by Western blot-based photoaffinity labelling method in presence of 37.5 and 75 uM TSA; procedure, shortened: as §3
[13] = target: T3, Histone deacetylase 3; assay: Inhibition of human recombinant HDAC3 using Boc-Lys(Ac)-AMC as substrate at 66 uM preincubated for 5 mins followed by substrate addition measured after 30 mins by microplate reader analysis
[14] = target: T4, Histone deacetylase 8 (Homo sapiens); assay: Binding affinity to human recombinant HDAC8 expressed in Escherichia coli assessed as enzyme biotinylation level at 1.5 uM under non denaturating condition after 3 hrs by Western blot-based photoaffinity labelling method in presence of 37.5 and 75 uM SAHA; procedure, shortened: as §3
[15] = target: T4, Histone deacetylase 8 (Homo sapiens); assay: as §2, with “as” for “as increase in”, “level at 5 uM” for “level”, “method in presence of 250 uM 7-[4-(3,5-Dimethyl-benzyloxy)phenylcarbamoyl]heptanoic acid methyl ester” for “method”; procedure, shortened: as §3
[16] = target: T3, Histone deacetylase 3; assay: Inhibition of nuclear HDAC3 in human SH-SY5Y cells assessed as increase in histone H4 acetylation after 24 hrs by Western blot analysis; assay type: cell-based; procedure, shortened: as §1
[17] = target: T5, Histone deacetylase 1; assay: Inhibition of nuclear HDAC1 in human SH-SY5Y cells assessed as increase in histone H4 acetylation after 24 hrs by Western blot analysis; assay type: cell-based; procedure, shortened: as §1
[18] = target: T1, Protein deacetylase HDAC6 (Homo sapiens); assay: Inhibition of cytoplasmic HDAC6 in human SH-SY5Y cells assessed as alpha-tubulin acetylation at 31.25 to 125 uM after 24 hrs by Western blot analysis; assay type: cell-based; procedure, shortened: as §1
[19] = target: T4, Histone deacetylase 8 (Homo sapiens); assay: Binding affinity to human recombinant HDAC8 expressed in Escherichia coli assessed as enzyme biotinylation level at 1.5 uM under non denaturating condition after 3 hrs by Western blot-based photoaffinity labelling method in presence of 37.5 and 75 uM PCI34051; procedure, shortened: as §3
[20] = target: T4, Histone deacetylase 8 (Homo sapiens); assay: Binding affinity to human recombinant HDAC8 expressed in Escherichia coli assessed as enzyme biotinylation level at 5 uM preincubated for 3 hrs followed by denaturation measured after 60 mins by Western blot-based photoaffinity labelling method in presence of 250 uM TSA; procedure, shortened: as §3
[21] = target: T4, Histone deacetylase 8 (Homo sapiens); assay: Binding affinity to human recombinant HDAC8 expressed in Escherichia coli assessed as increase in enzyme biotinylation level at […] under non denaturating condition after 3 hrs by Western blot-based photoaffinity labelling method
[22] = target: T4, Histone deacetylase 8 (Homo sapiens); assay: Binding affinity to human recombinant HDAC8 expressed in Escherichia coli assessed as enzyme biotinylation level at 5 uM preincubated for 3 hrs followed by denaturation measured after 60 mins by Western blot-based photoaffinity labelling method in presence of 250 uM SAHA; procedure, shortened: as §3
[23] = target: T4, Histone deacetylase 8 (Homo sapiens); assay: Binding affinity to human recombinant HDAC8 expressed in Escherichia coli assessed as enzyme biotinylation level at 5 uM preincubated for 3 hrs followed by denaturation measured after 60 mins by Western blot-based photoaffinity labelling method in presence of 250 uM PCI34051; procedure, shortened: as §3
[24] = target: T4, Histone deacetylase 8 (Homo sapiens); assay: Binding affinity to human recombinant HDAC8 expressed in Escherichia coli assessed as increase in enzyme biotinylation level at 5 uM preincubated for 3 hrs followed by denaturation measured after 60 mins by Western blot-based photoaffinity labelling method in presence of 5 uM SAHA; procedure, shortened: as §3
[25] = target: T4, Histone deacetylase 8 (Homo sapiens); assay: Binding affinity to human recombinant HDAC8 expressed in Escherichia coli assessed as increase in enzyme biotinylation level at […] preincubated for 3 hrs followed by denaturation measured after 60 mins by Western blot-based photoaffinity labelling method

T5 sequence (Q13547 whole entry): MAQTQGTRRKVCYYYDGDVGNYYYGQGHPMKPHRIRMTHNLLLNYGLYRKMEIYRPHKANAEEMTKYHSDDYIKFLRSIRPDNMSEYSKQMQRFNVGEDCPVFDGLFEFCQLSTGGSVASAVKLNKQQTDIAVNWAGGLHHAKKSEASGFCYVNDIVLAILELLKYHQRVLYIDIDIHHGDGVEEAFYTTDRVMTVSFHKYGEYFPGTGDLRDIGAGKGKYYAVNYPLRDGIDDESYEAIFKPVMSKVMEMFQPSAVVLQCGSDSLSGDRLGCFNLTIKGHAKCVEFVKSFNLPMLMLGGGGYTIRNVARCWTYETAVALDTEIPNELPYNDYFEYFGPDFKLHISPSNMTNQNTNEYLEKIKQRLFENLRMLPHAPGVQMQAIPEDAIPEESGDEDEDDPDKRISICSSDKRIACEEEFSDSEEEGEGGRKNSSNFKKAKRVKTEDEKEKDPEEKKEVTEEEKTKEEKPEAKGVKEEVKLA
T6 sequence (Q92769 whole entry): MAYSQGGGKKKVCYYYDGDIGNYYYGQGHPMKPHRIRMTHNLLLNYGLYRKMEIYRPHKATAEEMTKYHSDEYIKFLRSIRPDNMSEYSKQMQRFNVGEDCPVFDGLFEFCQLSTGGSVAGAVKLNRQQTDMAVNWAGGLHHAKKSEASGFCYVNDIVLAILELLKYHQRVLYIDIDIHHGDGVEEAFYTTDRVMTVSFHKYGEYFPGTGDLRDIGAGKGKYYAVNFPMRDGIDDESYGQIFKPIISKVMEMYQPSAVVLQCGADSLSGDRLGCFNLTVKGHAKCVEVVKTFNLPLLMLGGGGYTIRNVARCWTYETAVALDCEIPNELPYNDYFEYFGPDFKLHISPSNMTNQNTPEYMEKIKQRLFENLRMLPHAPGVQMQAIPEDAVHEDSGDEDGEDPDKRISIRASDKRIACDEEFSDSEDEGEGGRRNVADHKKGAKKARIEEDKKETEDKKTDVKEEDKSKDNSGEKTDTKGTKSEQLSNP
T3 sequence (O15379 whole entry): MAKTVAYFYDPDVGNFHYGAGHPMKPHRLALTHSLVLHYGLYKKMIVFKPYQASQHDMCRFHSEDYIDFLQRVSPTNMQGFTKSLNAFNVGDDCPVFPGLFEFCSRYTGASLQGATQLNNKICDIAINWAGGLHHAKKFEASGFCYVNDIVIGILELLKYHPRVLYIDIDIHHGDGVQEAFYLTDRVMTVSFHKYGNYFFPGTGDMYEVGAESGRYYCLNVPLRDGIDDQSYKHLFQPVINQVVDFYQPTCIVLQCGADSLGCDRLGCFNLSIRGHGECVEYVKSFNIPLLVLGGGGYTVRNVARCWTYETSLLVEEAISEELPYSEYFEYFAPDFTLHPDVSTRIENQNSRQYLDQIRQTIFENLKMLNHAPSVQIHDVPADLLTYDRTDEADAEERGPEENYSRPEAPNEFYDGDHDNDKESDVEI

O=C(NO)c1ccc(Cn2c3ccccc3c3ccccc32)cc1
inhibition [1]: Active

COC(=O)CCCCCCC(=O)Nc1ccc(OCc2cc(C)cc(C)c2)cc1
IC50 ([2]; read-out: IC50): 47.8 µM

[N-]=[N+]=NCc1cc(COc2ccc(NC(=O)CCCCCCC(=O)NO)cc2)cc(N=[N+]=[N-])c1
Ki [3]: 0.74 µM
Activity [4]: inactive
Activity [5]: Dose-dependent effect

COC(=O)CCCCCCC(=O)Nc1ccc(OCc2ccccc2)cc1
Activity [6]: > 50%
IC50 [2]: Not Active

CCCCCCCC(=O)Nc1ccc(OCc2cc(C)cc(C)c2)cc1
IC50 [2]: Not Active

COc1cc(COc2ccc(NC(=O)CCCCCCC(=O)OCc3ccc(CN=[N+]=[N-])cc3)cc2)cc(N=[N+]=[N-])c1
IC50 [7]: 86 µM
Activity [8]: inactive
inhibition [9]: Dose-dependent effect
IC50 [10]: 79 µM
inhibition [11]: Dose-dependent effect
Activity [12]: inactive
inhibition [13]: inactive
Activity [14]: inactive
IC50 ([2]; read-out: IC50): 28 µM
Activity [15]: inactive
inhibition [16]: Dose-dependent effect
inhibition [17]: Dose-dependent effect
inhibition [18]: inactive
Activity [19]: inactive

COC(=O)CCCCCCC(=O)Nc1cnn(Cc2cc(CN=[N+]=[N-])cc(N=[N+]=[N-])c2)c1
IC50 ([2]; read-out: IC50): 36 µM

CC(C)(C)OC(=O)CCCCCCC(=O)Nc1ccc(OCc2cc(CN=[N+]=[N-])cc(N=[N+]=[N-])c2)cc1
IC50 ([2]; read-out: IC50): 42.6 µM

[N-]=[N+]=NCc1cc(Cn2cc(NC(=O)CCCCCCC(=O)NO)cn2)cc(N=[N+]=[N-])c1
Ki [3]: 0.064 µM

[N-]=[N+]=NCc1cc(N=[N+]=[N-])cc(C(=O)Nc2ccc(-c3cc(C(=O)NCCCCCCC(=O)NO)no3)cc2)c1
Ki [3]: 0.023 µM

Cc1cc(C)cc(COc2ccc(NC(=O)CCCCCCC(=O)OC(C)(C)C)cc2)c1
IC50 ([2]; read-out: IC50): 53.2 µM

COc1cc(COc2ccc(NC(=O)CCCCCCC(=O)OCCN=[N+]=[N-])cc2)cc(N=[N+]=[N-])c1
IC50 [7]: 111 µM
Activity [5]: Dose-dependent effect
IC50 [10]: 72 µM
inhibition [13]: inactive
IC50 ([2]; read-out: IC50): 67.5 µM

COC(=O)CCCCCCC(=O)Nc1ccc(OCc2cc(CN=[N+]=[N-])cc(N=[N+]=[N-])c2)cc1
Activity [20]: inactive
Activity [21]: Active
Activity [22]: inactive
Activity [23]: inactive
Activity [24]: Active
Activity [5]: Dose-dependent effect
Activity [25]: Active
IC50 ([2]; read-out: IC50): 37.4 µM
Activity [15]: inactive

COC(=O)CCCCCCNC(=O)c1cc(-c2ccc(NC(=O)c3cc(CN=[N+]=[N-])cc(N=[N+]=[N-])c3)cc2)on1
IC50 ([2]; read-out: IC50): 47.1 µM
